Measurements as given in ChEMBL document CHEMBL4831540, “Discovery of Aficamten (CK-274), a Next-Generation Cardiac Myosin Inhibitor for the Treatment of Hypertrophic Cardiomyopathy” (J Med Chem, 2021).

How the values were obtained:
[1] = Cmax in Sprague-Dawley rat at 2 mg/kg, po; assay type: ADME, organism-based; design: route oral, dose 2 mg/kg; conditions: in vivo
Summary of the method: (§1)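 Multi-species PK study in male animals, n = 3 per group (dog IV arm n = 2). Iv and oral dosing with plasma concentration–time profiles yielding Cmax, tmax, AUC0–t, CL, Vss, t1/2 and F.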

[2] = Metabolic stability in human liver microsomes assessed as intrinsic clearance measured upto 90mins by HPLC/MS/MS analysis; assay type: ADME, Microsome; conditions: read-out: CLH
[3] = Plasma protein binding in rat plasma assessed as unbound concentration at 5 uM incubated for 6 hrs by HPLC analysis; assay type: ADME, cell-free
[4] = Plasma protein binding in rat assessed as unbound fraction; assay type: ADME, cell-free
[5] = Clearance in Sprague-Dawley rat at 1 mg/kg; assay type: ADME, organism-based; conditions: in vivo
Summary of the method: (§2)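 Rat PK with iv and po administration at 1 mg/kg. Clearance and half-life came from the iv arm, and bioavailability from the iv/po comparison.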

[6] = Half life in Sprague-Dawley rat at 1 mg/kg; assay type: ADME, organism-based; conditions: in vivo; summary of the method: as §2
[7] = Volume of distribution at steady state in mouse at 0.5 mg/kg, iv; assay type: ADME, organism-based; conditions: in vivo, read-out: Vdss
Summary of the method: (§3)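 Single iv or oral doses in male animals, 3 per group except dog iv (2 animals). Plasma concentration–time profiles gave Cmax, tmax, AUC0–t, clearance, steady-state volume of distribution, half-life and bioavailability.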

[8] = Cmax in mouse at 1 mg/kg, po; assay type: ADME, organism-based; design: route oral, dose 1 mg/kg; conditions: in vivo; summary of the method: as §1
[9] = AUC (0 to t) in mouse at 1 mg/kg, po; assay type: ADME, organism-based; design: dose 1 mg/kg; conditions: in vivo; summary of the method: as §1
[10] = Half life in mouse at 1 mg/kg, po; assay type: ADME, organism-based; conditions: in vivo; summary of the method: as §1
[11] = Oral bioavailability in mouse at 1 mg/kg; assay type: ADME, organism-based; conditions: in vivo; summary of the method: as §3
[12] = Half life in Sprague-Dawley rat at 1 mg/kg, iv; assay type: ADME, organism-based; conditions: in vivo; summary of the method: as §2
[13] = Tmax in Sprague-Dawley rat at 2 mg/kg, po; assay type: ADME, organism-based; conditions: in vivo; summary of the method: as §3
[14] = AUC (0 to t) in Sprague-Dawley rat at 2 mg/kg, po; assay type: ADME, organism-based; design: dose 2 mg/kg; conditions: in vivo; summary of the method: as §1
[15] = Cmax in Sprague-Dawley rat at 3 mg/kg, po; assay type: ADME, organism-based; design: route oral, dose 3 mg/kg; conditions: in vivo
[16] = Tmax in Sprague-Dawley rat at 3 mg/kg, po; assay type: ADME, organism-based; conditions: in vivo; summary of the method: as §3
[17] = Cmax in Sprague-Dawley rat at 8 mg/kg, po; assay type: ADME, organism-based; design: route oral, dose 8 mg/kg; conditions: in vivo; summary of the method: as §1
[18] = Tmax in Sprague-Dawley rat at 8 mg/kg, po; assay type: ADME, organism-based; conditions: in vivo; summary of the method: as §3
[19] = AUC (0 to t) in Sprague-Dawley rat at 8 mg/kg, po; assay type: ADME, organism-based; design: dose 8 mg/kg; conditions: in vivo; summary of the method: as §1
[20] = Oral bioavailability in Sprague-Dawley rat at 8 mg/kg; assay type: ADME, organism-based; conditions: in vivo; summary of the method: as §3
[21] = Clearance in Beagle dog at 1 mg/kg, iv; assay type: ADME, organism-based, Canis lupus familiaris; conditions: in vivo; summary of the method: as §1
[22] = Tmax in Beagle dog at 1 mg/kg, po; assay type: ADME, organism-based, Canis lupus familiaris; conditions: in vivo; summary of the method: as §3
[23] = Half life in Beagle dog at 1 mg/kg, po; assay type: ADME, organism-based, Canis lupus familiaris; conditions: in vivo; summary of the method: as §1
[24] = Oral bioavailability in Beagle dog at 1 mg/kg; assay type: ADME, organism-based, Canis lupus familiaris; conditions: in vivo; summary of the method: as §1
[25] = AUC (0 to t) in cynomolgus monkey at 1 mg/kg, iv; assay type: ADME, organism-based, Macaca fascicularis; design: dose 1 mg/kg; conditions: in vivo; summary of the method: as §1
[26] = Volume of distribution at steady state in cynomolgus monkey at 1 mg/kg, iv; assay type: ADME, organism-based, Macaca fascicularis; conditions: in vivo, read-out: Vdss; summary of the method: as §3
[27] = Cmax in cynomolgus monkey at 1 mg/kg, po; assay type: ADME, organism-based, Macaca fascicularis; design: route oral, dose 1 mg/kg; conditions: in vivo; summary of the method: as §1
Rattus norvegicus [28] = test: Anti-hypertrophic cardiomyopathy in Sprague-Dawley rat assessed as reduction in fractional shortening at 4 mg/kg, po measured upto 24 hrs by echocardiography relative to control; assay type: functional; design: scale not given: the % may be the effect or the level left; conditions: time hrs <=24
Summary of the method: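 Normal Sprague–Dawley rats were given single oral doses of 0.5–4 mg/kg. Left ventricular dimensions and fractional shortening were measured by echocardiography at selected time points over 24 h, relative to vehicle treatment.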

Rattus norvegicus [29] = test: Anti-hypertrophic cardiomyopathy in po dosed Sprague-Dawley rat assessed as reduction in fractional shortening by measuring free concentration measured upto 24 hrs by echocardiography; assay type: functional; conditions: time hrs <=24
Summary of the method: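 Sprague–Dawley rats received single oral doses of 0.5–4 mg/kg, with fractional shortening measured by echocardiography over 24 h. Blood was sampled at each echo time point. Plasma levels were converted to free concentrations using rat plasma protein binding, and free IC10 and IC50 were derived from the FS reduction–concentration relationship.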

Cytochrome P450 1A2 = target: T1, Cytochrome P450 1A2 (Homo sapiens, UniProt P05177); test: Inhibition of CYP1A2 in human liver microsomes assessed as phenacetin O-deethylation reaction incubated for 30 mins in presence of NADP by LC-MS/MS analysis; assay type: ADME
T1 sequence (P05177 whole entry): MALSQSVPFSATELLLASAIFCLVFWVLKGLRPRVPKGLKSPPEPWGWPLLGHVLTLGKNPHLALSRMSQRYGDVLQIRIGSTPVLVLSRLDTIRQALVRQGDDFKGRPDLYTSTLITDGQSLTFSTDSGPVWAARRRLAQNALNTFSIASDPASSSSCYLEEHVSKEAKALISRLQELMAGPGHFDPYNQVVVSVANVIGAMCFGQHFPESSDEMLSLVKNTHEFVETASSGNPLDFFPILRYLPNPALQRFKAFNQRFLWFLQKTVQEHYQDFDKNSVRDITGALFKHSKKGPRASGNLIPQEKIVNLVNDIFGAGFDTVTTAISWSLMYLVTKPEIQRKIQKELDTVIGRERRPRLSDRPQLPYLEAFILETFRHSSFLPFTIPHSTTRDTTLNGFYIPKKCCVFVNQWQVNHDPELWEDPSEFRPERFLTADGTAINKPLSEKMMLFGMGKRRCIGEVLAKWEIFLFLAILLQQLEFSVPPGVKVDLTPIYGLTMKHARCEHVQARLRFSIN

Cytochrome P450 2B6 = target: T2, Cytochrome P450 2B6 (Homo sapiens, UniProt P20813); test: Inhibition of CYP2B6 in human liver microsomes assessed as bupropion hydroxylation reaction incubated for 30 mins in presence of NADP by LC-MS/MS analysis; assay type: ADME
T2 sequence (P20813 whole entry): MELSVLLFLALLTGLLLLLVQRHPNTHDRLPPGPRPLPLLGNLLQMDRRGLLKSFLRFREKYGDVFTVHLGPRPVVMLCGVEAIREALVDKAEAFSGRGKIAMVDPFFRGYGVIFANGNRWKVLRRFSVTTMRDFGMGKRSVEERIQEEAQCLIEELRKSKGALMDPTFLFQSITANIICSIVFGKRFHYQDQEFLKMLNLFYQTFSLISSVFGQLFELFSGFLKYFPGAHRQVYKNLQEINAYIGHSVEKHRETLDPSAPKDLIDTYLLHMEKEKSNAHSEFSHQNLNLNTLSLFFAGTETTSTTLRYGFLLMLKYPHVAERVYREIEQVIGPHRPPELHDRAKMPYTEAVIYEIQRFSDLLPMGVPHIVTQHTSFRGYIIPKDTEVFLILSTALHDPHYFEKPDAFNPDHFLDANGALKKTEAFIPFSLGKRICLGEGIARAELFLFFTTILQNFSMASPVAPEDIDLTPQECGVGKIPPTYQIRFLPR

Cytochrome P450 2C9 = Cytochrome P450 2C9 (Homo sapiens, UniProt P11712); test: Inhibition of CYP2C9 in human liver microsomes assessed as diclofenac 4'-hydroxylation reaction incubated for 30 mins in presence of NADP by LC-MS/MS analysis; assay type: ADME
Chain of Cytochrome P450 2C9 (P11712 whole entry): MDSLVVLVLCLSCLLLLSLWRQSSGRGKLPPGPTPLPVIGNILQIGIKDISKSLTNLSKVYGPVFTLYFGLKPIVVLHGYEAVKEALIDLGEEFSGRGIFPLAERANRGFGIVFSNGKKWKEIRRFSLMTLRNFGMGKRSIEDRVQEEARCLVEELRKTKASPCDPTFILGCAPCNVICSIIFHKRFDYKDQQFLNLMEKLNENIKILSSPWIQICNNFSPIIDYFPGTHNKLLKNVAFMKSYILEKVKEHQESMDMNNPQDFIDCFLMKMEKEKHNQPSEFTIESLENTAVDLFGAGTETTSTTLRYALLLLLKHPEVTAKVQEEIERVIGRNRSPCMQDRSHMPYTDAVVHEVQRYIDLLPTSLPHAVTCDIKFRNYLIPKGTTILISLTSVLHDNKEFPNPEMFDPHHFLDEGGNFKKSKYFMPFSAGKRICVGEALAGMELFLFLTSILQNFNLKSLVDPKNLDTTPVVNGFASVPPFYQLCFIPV

Cytochrome P450 3A4 = Cytochrome P450 3A4 (Homo sapiens, UniProt P08684); test: Inhibition of CYP3A4 in human liver microsomes assessed as midazolam 1'-hyrozylation reaction incubated for 30 mins in presence of NADP by LC-MS/MS analysis; assay type: ADME
Chain of Cytochrome P450 3A4 (P08684 whole entry): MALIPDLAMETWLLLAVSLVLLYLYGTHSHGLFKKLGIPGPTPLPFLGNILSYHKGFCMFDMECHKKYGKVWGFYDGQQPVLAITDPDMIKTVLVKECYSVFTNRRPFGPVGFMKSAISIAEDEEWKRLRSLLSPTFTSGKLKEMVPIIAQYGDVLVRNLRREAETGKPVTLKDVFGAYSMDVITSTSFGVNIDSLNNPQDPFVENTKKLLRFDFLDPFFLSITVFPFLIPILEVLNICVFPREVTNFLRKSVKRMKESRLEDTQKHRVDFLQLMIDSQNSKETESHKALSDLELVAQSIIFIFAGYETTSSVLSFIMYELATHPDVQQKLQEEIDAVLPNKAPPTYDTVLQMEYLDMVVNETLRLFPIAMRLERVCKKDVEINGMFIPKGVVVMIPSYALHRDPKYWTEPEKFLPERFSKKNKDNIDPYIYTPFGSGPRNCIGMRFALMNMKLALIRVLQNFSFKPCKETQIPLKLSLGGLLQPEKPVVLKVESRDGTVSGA

CCc1nc(-c2ccc3c(c2)CC[C@H]3NC(=O)c2cnn(C)c2)no1 [AFICAMTEN]
Cmax [1]: 1650 ng/mL
CLint scaled [2]: < 11 mL/min/kg
fraction unbound at 6 h, 5 µM [3]: 0.018
fraction unbound [4]: 0.018
clearance [5]: 2.1 mL/min/kg
half-life [6]: 3 h
Vd [7]: 3.14 L/kg
Cmax [8]: 268 ng/mL
AUC(0-t) [9]: 1830 ng·h/mL
half-life [10]: 3.4 h
bioavailability [11]: 98%
half-life [12]: 3 h
Tmax [13]: 0.92 h
AUC(0-t) [14]: 9450 ng·h/mL
Cmax [15]: 3170 ng/mL
Tmax [16]: 0.42 h
Cmax [17]: 8440 ng/mL
Tmax [18]: 0.58 h
AUC(0-t) [19]: 53700 ng·h/mL
bioavailability [20]: 79%
clearance [21]: 3.3 mL/min/kg
Tmax [22]: 0.33 h
half-life [23]: 28.7 h
bioavailability [24]: 45%
AUC(0-t) [25]: 1340 ng·h/mL
Vd [26]: 7.76 L/kg
Cmax [27]: 65 ng/mL
Activity (Rattus norvegicus [28]): 70%
IC10 (Rattus norvegicus [29]): 0.0144 µM
IC50 (Cytochrome P450 1A2): > 100 µM
IC50 (Cytochrome P450 2B6): > 100 µM
IC50 (Cytochrome P450 2C9): > 100 µM
IC50 (Cytochrome P450 3A4): > 100 µM
